The test system of series [1] is Middle East respiratory syndrome-related coronavirus. Briefly: Antiviral activity against MERS-CoV infected in human Caco2 cells assessed as inhibition of viral replication measured at 18 hrs post-infection by plaque formation assay. The format is functional, organism-based. Conditions: Caco-2, 18 h.
A short description of series [2]: Cytotoxicity against human Huh7.5.1 cells assessed as decrease in cell viability after 48 hrs by WST1 assay. The format is cell-based. The procedure, abridged: (§1)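 Cells seeded at 1 × 10^4 per well and cultured overnight at 37 °C, then incubated 48 h with serially diluted compounds. Viability read with WST-1 reagent as absorbance at OD450/OD630.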
Series [3] can be described thus: Selectivity index, ratio of CC50 for human Huh7.5.1 cells to EC50 for EGFP-fused HCV JFH-1 harboring K78E/E2-G451R/NS3-M260K/NS5A-T462I mutant infected in human Huh7.5.1 cells. The following applies: read-out: Ratio CC50/EC50. The format is toxicity, cell-based.
The subject of series [4] is Hepatitis C virus. Briefly: Antiviral activity against EGFP-fused HCV JFH-1 harboring K78E/E2-G451R/NS3-M260K/NS5A-T462I mutation infected in human Huh7.5.1 cells assessed as reduction in viral RNA level after 2 days in presence of IFNalpha by qRT-PCR analysis. In kind it is functional, organism-based. Conditions: Hepacivirus hominis. Summed up: (§2)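 Huh7.5.1 cells at 1×10^4/well, grown overnight at 37 °C. HCVcc was mixed with serially diluted compound (top 30 or 6 μM), given alone or with the named drug, and added to the cells. Viral RNA was read by qRT-PCR after 2 days. EC50 is the concentration giving 50% RNA reduction.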

Series [5] has as its system Hepatitis C virus. The series is described as follows: Antiviral activity against EGFP-fused HCV JFH-1 harboring K78E/E2-G451R/NS3-M260K/NS5A-T462I mutation infected in human Huh7.5.1 cells assessed as reduction in viral RNA level after 2 days in presence of boceprevir by qRT-PCR analysis. The format is functional, organism-based. The following applies: Hepacivirus hominis. Summed up: as §2

In series [6] the test system is Hepatitis C virus. Briefly: Antiviral activity against EGFP-fused HCV JFH-1 harboring K78E/E2-G451R/NS3-M260K/NS5A-T462I mutation infected in human Huh7.5.1 cells assessed as combination index after 2 days in presence of sofosbuvir by qRT-PCR analysis. In kind it is functional, Hepacivirus hominis. The procedure, abridged:
(§3)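 In HCVcc-infected Huh7.5.1 cells (1×10^4/well, overnight, 37 °C), compound was given at various concentrations alone or with the named approved antiviral. After 2 days HCV RNA was quantified by qRT-PCR to derive the combination index.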

The test system of series [7] is Hepatitis C virus. Briefly: Antiviral activity against EGFP-fused HCV JFH-1 harboring K78E/E2-G451R/NS3-M260K/NS5A-T462I mutation infected in human Huh7.5.1 cells assessed as combination index after 2 days in presence of daclatasvir by qRT-PCR analysis. The format is functional, Hepacivirus hominis. The procedure, abridged: as §3
The test system of series [8] is Severe fever with thrombocytopenia syndrome virus. The series is described as follows: Antiviral activity against SFTSV infected in African green monkey Vero cells assessed as reduction in viral titre measured at 4 days post infection. The format is functional. Conditions: 96 h.
A short description of series [9]: Cytotoxicity against human Huh7.5.1 cells infected with ZIKV assessed as decrease in cell viability after 48 hrs by WST1 assay. The format is cell-based. Summed up: as §1
Series [10] in a line: Selectivity index, ratio of CC50 for human RD cells to EC50 for EV71(FY)-Luc infected in human RD cells. In kind it is toxicity, cell-based. Conditions: read-out: Ratio CC50/EC50. The procedure, abridged: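 RD cells seeded at 1×10^4/well and cultured overnight, then infected with EV71(FY)-Luc at MOI 1 and treated with compound straight away. EC50 is the 50% drop in luminescence or RNA. CC50 comes from a 48 h serial-dilution exposure at 1×10^4 cells/well, read by WST-1 (OD450/OD630).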

Series [11] is described as follows: Selectivity index, ratio of CC50 for African green monkey Vero cells to EC50 for RSV infected in African green monkey Vero cells. In kind it is toxicity. The following applies: read-out: Ratio CC50/EC50.
Series [12] is filed under the species Homo sapiens. The series is described as follows: Binding affinity to C-terminal 6-His tagged recombinant human DHODH N-terminal domain delta29 mutant expressed in Escherichia coli BL21(DE3) assessed as reduction in pronase-mediated protein degradation incubated for 1 hr followed by pronase addition and measured after 15 mins by SDS-PAGE based Western blot analysis. Summed up: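 DARTS used Δ29 human DHODH with a C-terminal His6 tag, expressed in E. coli BL21(DE3) and purified on HisTrap then Superdex200. Protein at 20 μg/ml in TNC buffer (50 mM Tris pH 8.0, 50 mM NaCl, 10 mM CaCl2) was incubated 1 h at RT with compound or DMSO. Pronase followed, 15 min at 37 °C; protease-inhibitor quench; anti-DHODH western blot.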

Series [13] has as its system Hepatitis C virus. Briefly: Antiviral activity against HCV infected in human Huh7.5.1 cells assessed as decrease in viral infection in presence of uridine. The format is functional, organism-based, Hepacivirus hominis. The following applies: Huh-7.5.1. The procedure, abridged:
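HCV antiviral EC50 in Huh7.5.1 cells was measured with 0.5 mM uridine supplemented, and compared with the EC50 obtained without uridine.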

The target in series [14] is Heat shock protein HSP90 (Homo sapiens) (UniProt P07900+P08238). The series is described as follows: Binding affinity to HSP90 (unknown origin). The format is protein assay.
Series [15] can be described thus: Cytotoxicity against human Caco2 cells infected with MERS-CoV measured after 48 hrs by WST1 assay. In kind it is cell-based, Caco-2. Summed up:
(§4)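 Cells at 1×10^4/well, cultured overnight at 37 °C, were incubated 48 h with serially diluted compound. Viability was read by WST-1 absorbance (OD450/OD630).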

Series [16] in a line: Cytotoxicity against MDCK cells infected with Gaussia tagged Influenza A virus (A/Puerto Rico/8/34(H1N1)) measured after 48 hrs by WST1 assay. In kind it is cell-based, Canis lupus familiaris. Conditions: dog. Summed up:
as §4

Activity calls are given as the source filed them. The calls are words filed in the database; no cut-off is given here.

Take `CCN(CC)c1ccc(Oc2ccc(-c3[nH]c4cccc(F)c4c(=O)c3C)cc2F)cc1`: the half-maximal effective concentration (EC50) in [1] came to 0.333 µM; in series [8], 0.3 µM; in [13], 2.8 µM. The CC50 at 48 h in series [2], in [9], in series [15] and in series [16] was over 2.5 µM in each case. Moreover, the selectivity ratio in series [3] is over 416; in series [10] it was over 625; in [11], over 41. The Activity entry in [4], in series [5] and in series [12] was “Dose-dependent effect” throughout. Further, the CI in series [6] is recorded as over 50; in series [7], “>=10 - 50”. Also, in series [14], the outcome was inactive.

The values are drawn from ChEMBL document CHEMBL4334439, “Discovery, Optimization, and Target Identification of Novel Potent Broad-Spectrum Antiviral Inhibitors” (J Med Chem, 2019).
